From ChEMBL document CHEMBL2203249, “Optimization of a small tropomyosin-related kinase B (TrkB) agonist 7,8-dihydroxyflavone active in mouse models of depression” (J Med Chem, 2012)
Activity calls are given as the source filed them. The calls are words filed in the database; no cut-off is given here.

Legend:
[1] = target: Voltage-gated inwardly rectifying potassium channel KCNH2 (Homo sapiens, UniProt Q12809); experiment: Inhibition of human ERG
CYP1A2 [2] = target: T1, CYP1A2 (Homo sapiens, UniProt P05177); experiment: Inhibition of CYP1A2 at 30 uM; format: ADME
T1 sequence (P05177 whole entry): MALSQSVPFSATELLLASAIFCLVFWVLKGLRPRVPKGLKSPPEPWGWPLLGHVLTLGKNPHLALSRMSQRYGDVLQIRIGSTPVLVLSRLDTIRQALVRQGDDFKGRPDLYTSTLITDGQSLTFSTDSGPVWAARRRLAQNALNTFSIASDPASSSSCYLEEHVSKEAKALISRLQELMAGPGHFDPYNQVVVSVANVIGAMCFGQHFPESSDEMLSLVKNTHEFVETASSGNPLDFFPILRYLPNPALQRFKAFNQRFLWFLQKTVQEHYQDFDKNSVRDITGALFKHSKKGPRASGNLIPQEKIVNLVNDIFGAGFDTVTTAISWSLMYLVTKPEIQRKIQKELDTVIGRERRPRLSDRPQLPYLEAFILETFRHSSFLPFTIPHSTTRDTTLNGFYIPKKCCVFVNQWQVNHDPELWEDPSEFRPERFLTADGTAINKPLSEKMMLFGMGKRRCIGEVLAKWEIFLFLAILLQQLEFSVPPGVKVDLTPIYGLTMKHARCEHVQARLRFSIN
How it was run: (§1)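 CYP inhibition was tested at 3 and 30 μM and reported as percent inhibition. The assay was run by a contract lab.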

CYP1A2 [3] = target: T1, CYP1A2; experiment: Inhibition of CYP1A2 at 3 uM; format: ADME; how it was run: as §1
CYP2D6 = CYP2D6 (Homo sapiens, UniProt P10635); experiment: Inhibition of CYP2D6 at 3 uM; format: ADME
CYP2D6, sequence (P10635 whole entry): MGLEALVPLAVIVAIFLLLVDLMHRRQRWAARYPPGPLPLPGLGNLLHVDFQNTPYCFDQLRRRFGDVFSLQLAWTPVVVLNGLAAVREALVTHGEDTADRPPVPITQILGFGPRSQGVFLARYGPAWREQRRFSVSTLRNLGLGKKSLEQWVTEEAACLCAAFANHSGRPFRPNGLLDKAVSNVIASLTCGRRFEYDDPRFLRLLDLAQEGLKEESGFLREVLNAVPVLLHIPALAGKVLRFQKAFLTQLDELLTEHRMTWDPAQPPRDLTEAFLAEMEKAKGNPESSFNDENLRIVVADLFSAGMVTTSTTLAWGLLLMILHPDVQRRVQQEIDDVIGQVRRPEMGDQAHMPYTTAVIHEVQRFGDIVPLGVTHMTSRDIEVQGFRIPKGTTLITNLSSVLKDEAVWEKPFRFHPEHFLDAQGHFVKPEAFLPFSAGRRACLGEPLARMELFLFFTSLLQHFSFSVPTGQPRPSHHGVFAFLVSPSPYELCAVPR

CYP2C19 = CYP2C19 (Homo sapiens, UniProt P33261); experiment: Inhibition of CYP2C19 at 3 uM; format: ADME; how it was run: as §1
CYP2C19, sequence (P33261 whole entry): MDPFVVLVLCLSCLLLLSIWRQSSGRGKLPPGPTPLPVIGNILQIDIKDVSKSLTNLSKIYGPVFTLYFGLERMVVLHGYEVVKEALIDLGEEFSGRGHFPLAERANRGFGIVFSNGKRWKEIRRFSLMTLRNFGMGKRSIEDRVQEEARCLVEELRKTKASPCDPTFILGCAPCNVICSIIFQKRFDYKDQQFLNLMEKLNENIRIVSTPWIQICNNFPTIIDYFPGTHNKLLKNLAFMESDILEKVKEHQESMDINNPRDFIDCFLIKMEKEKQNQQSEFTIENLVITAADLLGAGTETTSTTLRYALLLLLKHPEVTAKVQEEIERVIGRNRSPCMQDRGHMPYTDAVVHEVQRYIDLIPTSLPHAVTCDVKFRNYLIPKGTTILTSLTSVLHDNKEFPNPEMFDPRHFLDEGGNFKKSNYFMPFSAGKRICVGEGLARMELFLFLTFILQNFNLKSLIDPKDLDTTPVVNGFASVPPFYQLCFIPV

CYP3A4 = CYP3A4 (Homo sapiens, UniProt P08684); experiment: Inhibition of CYP3A4 at 3 uM using testosterone substrate; format: ADME; details: probe testosterone
CYP3A4, sequence (P08684 whole entry): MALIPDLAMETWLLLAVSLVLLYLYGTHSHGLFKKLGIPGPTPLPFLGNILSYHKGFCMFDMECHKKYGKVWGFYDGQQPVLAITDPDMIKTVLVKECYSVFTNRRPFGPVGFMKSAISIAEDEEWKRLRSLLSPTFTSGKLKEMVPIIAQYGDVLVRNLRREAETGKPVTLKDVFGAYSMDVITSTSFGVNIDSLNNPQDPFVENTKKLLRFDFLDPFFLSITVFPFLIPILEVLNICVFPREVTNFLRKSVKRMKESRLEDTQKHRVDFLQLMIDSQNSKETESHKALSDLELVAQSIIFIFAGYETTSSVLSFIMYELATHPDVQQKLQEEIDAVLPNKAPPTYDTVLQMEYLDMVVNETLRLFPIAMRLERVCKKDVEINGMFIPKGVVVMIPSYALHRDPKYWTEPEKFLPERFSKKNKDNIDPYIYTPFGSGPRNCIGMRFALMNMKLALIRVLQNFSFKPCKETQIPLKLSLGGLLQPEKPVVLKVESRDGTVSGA

[4] = Metabolic stability in human liver microsomes assessed as remaining parent compound at 1 uM after 1 hr in the absence of […]; format: ADME, Microsome; details: read-out: Stability
How it was run: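 Human liver microsomes were incubated with test compound at 1 μM for 1 h. Percent parent remaining was measured with cofactor and in a cofactor-free control. The work was done by a contract lab.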

Mus musculus [5] = experiment: Agonist activity at TrkB receptor in C57BL/J6 mouse brain assessed as TrkB phosphorylation at tyrosine 816 in hippocampus at 2.5 mg/kg, po after 2 hrs by immunoblotting analysis; format: functional, organism-based; parameters: dose 2.5 mg/kg
Mus musculus [6] = experiment: Agonist activity at TrkB receptor in C57BL/J6 mouse brain assessed as Akt phosphorylation at serine 473 in hippocampus at 1 mg/kg, po after 2 hrs by immunoblotting analysis; format: functional, organism-based; parameters: dose 1 mg/kg
How it was run: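 Hippocampus from male C57BL/6J mice was taken 2 h after a single 1 mg/kg oral dose. Brain was homogenised and ultracentrifuged, and 40 μg supernatant was immunoblotted for p-TrkB, p-Akt and p-MAPK.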

[7] = AUC last in mouse at 10 mg/kg, po by HPLC analysis; format: ADME, organism-based; parameters: time 0 - last, dose 10 mg/kg, route oral; details: plasma
How it was run: (§2)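 Mice of 20–30 g, 6–8 weeks old, dosed i.v. or orally. Blood was drawn at 3, 10, 30, 60, 120, 240, 360 and 480 min into lithium-heparin tubes, spun at 2500 × g for 15 min at 4°C within 1 h and stored at −20°C. Plasma was analysed by HPLC, 3 mice per time point. AUC was calculated by the linear/log trapezoidal method.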

[8] = AUC (infinity) in mouse at 10 mg/kg, po by HPLC analysis; format: ADME, organism-based; parameters: time infinity, dose 10 mg/kg, route oral; details: plasma; how it was run: as §2
[9] = Elimination half life in mouse at 10 mg/kg, po by HPLC analysis; format: ADME, organism-based; parameters: dose 10 mg/kg, route oral; details: in vivo, read-out: beta t1/2; how it was run: as §2
[10] = Cmax in mouse at 10 mg/kg, po by HPLC analysis; format: ADME, organism-based; parameters: dose 10 mg/kg, route oral; details: in vivo; how it was run: as §2
[11] = Tmax in mouse at 10 mg/kg, po by HPLC analysis; format: ADME, organism-based; parameters: dose 10 mg/kg, route oral; details: in vivo
How it was run: (§3)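 Mice (20–30 g, 6–8 weeks old) were dosed i.v. or orally. Blood was drawn into lithium-heparin tubes at 3, 10, 30, 60, 120, 240, 360 and 480 min, with 3 mice per time point. Plasma was separated at 2500 × g for 15 min at 4°C within 1 h and stored at −20°C. Samples were analysed by HPLC, and AUC was calculated by the linear/log trapezoidal method.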

Mus musculus [12] = experiment: Bioavailability in mouse at 10 mg/kg by HPLC analysis; format: ADME, organism-based; details: in vivo; how it was run: as §2
[13] = AUC (infinity) in mouse at 3 mg/kg, iv by HPLC analysis; format: ADME, organism-based; parameters: time infinity, dose 3 mg/kg, route intravenous; details: plasma; how it was run: as §2
[14] = AUC last in mouse at 3 mg/kg, iv by HPLC analysis; format: ADME, organism-based; parameters: time 0 - last, dose 3 mg/kg, route intravenous; details: plasma; how it was run: as §2
[15] = Volume of distribution at steady state in mouse at 3 mg/kg, iv by HPLC analysis; format: ADME, organism-based; parameters: dose 3 mg/kg, route intravenous; details: in vivo, read-out: Vdss; how it was run: as §3
[16] = Volume of distribution in mouse at 3 mg/kg, iv by HPLC analysis; format: ADME, organism-based; parameters: dose 3 mg/kg, route intravenous; details: in vivo, read-out: Vz; how it was run: as §3
[17] = Total body clearance in mouse at 3 mg/kg, iv by HPLC analysis; format: ADME, organism-based; parameters: dose 3 mg/kg, route intravenous; details: in vivo; how it was run: as §3
[18] = Elimination half life in mouse at 3 mg/kg, iv by HPLC analysis; format: ADME, organism-based; parameters: dose 3 mg/kg, route intravenous; details: in vivo, read-out: beta t1/2; how it was run: as §2

Voltage-gated inwardly rectifying potassium channel KCNH2, sequence (Q12809 whole entry): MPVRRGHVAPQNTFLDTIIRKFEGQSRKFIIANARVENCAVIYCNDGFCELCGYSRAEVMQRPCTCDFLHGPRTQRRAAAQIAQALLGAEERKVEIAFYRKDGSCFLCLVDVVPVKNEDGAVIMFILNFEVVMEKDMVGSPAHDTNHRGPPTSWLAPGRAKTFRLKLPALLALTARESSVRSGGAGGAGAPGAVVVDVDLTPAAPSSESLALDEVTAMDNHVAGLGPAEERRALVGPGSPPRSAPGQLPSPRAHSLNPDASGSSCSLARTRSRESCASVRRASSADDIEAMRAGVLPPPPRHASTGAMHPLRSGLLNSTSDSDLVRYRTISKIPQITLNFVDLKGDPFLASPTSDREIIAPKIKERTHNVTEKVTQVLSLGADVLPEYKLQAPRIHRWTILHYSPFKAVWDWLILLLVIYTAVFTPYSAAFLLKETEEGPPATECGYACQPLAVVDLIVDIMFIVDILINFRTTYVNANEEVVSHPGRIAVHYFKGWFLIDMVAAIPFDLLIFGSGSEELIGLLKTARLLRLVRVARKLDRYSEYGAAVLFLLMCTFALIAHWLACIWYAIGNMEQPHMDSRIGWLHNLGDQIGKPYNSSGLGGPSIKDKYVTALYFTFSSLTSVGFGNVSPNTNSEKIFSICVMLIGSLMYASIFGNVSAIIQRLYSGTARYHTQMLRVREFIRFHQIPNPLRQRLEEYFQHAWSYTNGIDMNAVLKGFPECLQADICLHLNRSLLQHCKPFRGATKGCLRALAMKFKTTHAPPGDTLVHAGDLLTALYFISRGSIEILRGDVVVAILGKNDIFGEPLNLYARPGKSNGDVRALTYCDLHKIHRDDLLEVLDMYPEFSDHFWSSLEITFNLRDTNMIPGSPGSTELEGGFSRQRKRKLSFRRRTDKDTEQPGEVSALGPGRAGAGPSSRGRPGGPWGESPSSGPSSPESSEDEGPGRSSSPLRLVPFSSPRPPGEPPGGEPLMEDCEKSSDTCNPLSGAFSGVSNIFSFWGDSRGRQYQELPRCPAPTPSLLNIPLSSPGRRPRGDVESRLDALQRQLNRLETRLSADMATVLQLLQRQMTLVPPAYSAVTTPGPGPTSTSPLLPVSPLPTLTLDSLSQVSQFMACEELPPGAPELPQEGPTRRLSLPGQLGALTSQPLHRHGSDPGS

Row | inhibition at 30 µM (CYP1A2 [2]) [%] | inhibition at 3 µM (CYP2D6) [%] | inhibition at 3 µM (CYP2C19) [%] | inhibition at 3 µM (CYP3A4) [%] | remaining at 1 h, 1 µM [4] [%] | Compound | Activity (Mus musculus [5]) | Activity (Mus musculus [6]) | also measured
1 | 66.1 | 8.7 | 11.1 | 4.5 | 92.2 | Cc1nc2ccc3c(=O)cc(-c4ccc(N5CCCC5)cc4)oc3c2[nH]1 | Active | Active | inhibition (INH) [1]: Not Active; inhibition at 3 µM (CYP1A2 [3]): 27.3%; AUC(0-t) [7]: 19.1 ng·h/mL; AUC(0-inf) [8]: 21.6 ng·h/mL; half-life [9]: 0.967 h; Cmax [10]: 7 ng/mL; Tmax [11]: 2 h; F (Mus musculus [12]): 2%; AUC(0-inf) [13]: 320 ng·h/mL; AUC(0-t) [14]: 312 ng·h/mL; Vd [15]: 10 L/kg; Vd [16]: 23.1 L/kg; clearance [17]: 156 mL/min/kg; half-life [18]: 1.72 h
2 | 75.9 | 7.2 | 16.2 | 3.4 | 79.6 | O=c1cc(-c2ccc(N3CCCC3)cc2)oc2c1ccc1cc[nH]c12 | Active | Active | –
